An excerpt weighted towards active compounds, which were near 1.8% of everything screened.
HKDC1 inhibitor: inhibitors of human hexokinase HKDC1 | recombinant HKDC1, G6PDH/diaphorase resazurin coupled fluorescence | inhibition, % at 20 µM | Q2TB90 | 0.16% of 340,000 active;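 active = inhibition above about 35% when tested at 20 µM, limit read from the data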;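 note: plate controls were DMSO wells with enzyme for no effect and DMSO wells lacking enzyme for full effect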
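Test system: recombinant HKDC1 (HK5) hexokinase enzyme, produced in-house / Doses: 20 µM test compound, 1% DMSO / Timing: 90 min, room temperature / Detection: G6PDH/diaphorase-coupled fluorescence, 1 mM NADP, 100 µM resazurin, 525/613 nm / Control set: DMSO wells with and without enzyme mix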
DNMT1 block: DNMT1 (human) enzyme inhibition | inhibition (reported as % activation of signal), % at 10 µM | DNMT1 molecular beacon, Hinp1I cleavage, fluorescence | 0.83% of 360,000 active | P26358; in the data active = inhibition above about 50%
LMPTP inh: LMPTP (human) inhibition | P24666 | recombinant LMPTP-A, OMFP fluorogenic substrate, fluorescence intensity | inhibition, % at 20 µM | 0.22% of 360,000 active | AID 651560;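 active = compounds that cut the enzyme signal by at least half of the control window in the single-dose screen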;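 note: plate controls were DMSO wells with enzyme plus substrate for no effect and substrate without enzyme for full effect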
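Test system: LMPTP-A, protein tyrosine phosphatase of low molecular weight; Input: 0.625 nM enzyme; Incubation: 50 min dark incubation at room temperature; Signal: endpoint fluorescence intensity from OMFP dephosphorylation; Read-out basis: % inhibition versus control wells.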
Scp-1 inhibitor: blocks human Scp-1 phosphatase activity. 0.88% of 340,000 active. Q9GZU7. Recombinant Scp1, phosphopeptide, malachite green phosphate absorbance. inhibition, % at 20 µM;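 active = inhibition above about 50% at 20 µM, limit read from the data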;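 note: plate controls were DMSO wells with enzyme for no effect and wells lacking enzyme for full effect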
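System: SCP-1 catalytic domain; Reagent: Phospho 17-mer peptide substrate; Doses: one concentration, 20 µM, with 1.0% DMSO; Incubation: 45 min room-temperature reaction, 5 min colour, 30 min stabiliser; Signal: Phosphate-binding colour reagent, absorbance read at 630 nm.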
SUMO1 PPI mod: alters human SUMO1 binding to SIM partners. P63165. SUMO1 binding to a labelled peptide, TR-FRET, 1 h. inhibition, % at 20 µM. 0.33% of 360,000 active. AID 602429; in the data active = inhibition above about 37%
STEP inh: STEP (human) phosphatase inhibition; inhibition, % at 20 µM; recombinant STEP, OMFP fluorogenic substrate, fluorescence; P54829; 0.25% of 360,000 active;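 active = inhibition at 20 µM, scaled per plate between control wells, above about 37%, limit read from the data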;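 note: 0% = DMSO with enzyme and substrate and 100% = substrate only without enzyme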
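Test system: STEP tyrosine phosphatase / Reagent: OMFP at 25 µM / Doses: 20 µM, 1% DMSO / Read-out: percent inhibition scaled to no-enzyme and uninhibited-enzyme controls, plate-pattern corrected / Detection: FITC-channel fluorescence of OMFP product / Medium: Bis-Tris buffer pH 6.0, 2.5 mM DTT, 0.005% Tween 20 / Schedule: 20 min at room temperature, dark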
DNMT1 interf DR: beacon fluorescence artifact, dose response counter-screen. shares compounds with DNMT1 block. IC50, µM. 200 tested, under 10 active. molecular beacon fluorescence, spectral interference counter-screen; call rule not given here
DNMT1 inh conf: DNMT1 inhibition confirmation, single concentration; shares compounds with DNMT1 block; DNMT1 molecular beacon HinP1I cleavage, fluorescence; inhibition, % at 10 µM; 8% of 2,300 active; AID 602385;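 active = average inhibition of at least 30% in the single-concentration confirmation test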
Beacon interf: counter-screen for DNMT1 inhibitors: spectral interference; shares compounds with DNMT1 block; activation (fluorescence interference), % at 10 µM; AID 602387; 1% of 2,300 active; DNMT1 molecular beacon spectral interference counterscreen, fluorescence 485/520;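 active = activation of at least 30% at 10 µM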;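 note: DNMT1 catalytic domain with a HinP1I cleavage step and a FAM/dabcyl DNA beacon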
* marks the source's active call; other numbers are inactive results; · = no result shown; ! = not confirmed by another sample.

SMILES	HKDC1 inhibitor	DNMT1 block	LMPTP inh	Scp-1 inhibitor	SUMO1 PPI mod	STEP inh	DNMT1 inh conf	Beacon interf	others
COc1cc2cccc(OC)c(=O)c2c(O)c1OC	-8	-1	0	-4	-23	2	·	·
Cc1nc2oc3c(NCc4ccccn4)ncnc3c2c2c1COC(C)(C)C2	22	-3	-1	-3	-3	15	·	·
ClC(Cl)(Cl)c1nc(N/N=C/c2ccncc2)c2ccccc2n1	-4	55*	0	-4	-2	-2	6	7
Cc1cc(C)c(NC(=O)COC(=O)c2ccc([N+](=O)[O-])s2)c(C)c1	2	-12	-1	-5	5	-4	·	·
CS/C(=N\S(=O)(=O)c1cccs1)Nc1ccc(N2CCOCC2)cc1	-6	83*!	0	-5	4	0	2	2
Cc1ccc(OCc2ccoc2C(=O)O)cc1C	-3	54*	0	50	4	4	4	-1
CC(C)(CN1CCN(c2ccccc2)CC1)NS(=O)(=O)c1ccccc1	-5	1	5	-2	2	2	·	·
Cc1cc(C)c[n+](-c2[nH]c(=O)sc2/C=N/NC([S-])=Nc2ccccc2)c1	-3	7	-1	-4	-20	3	·	·
CCOc1ccc(S(=O)(=O)N(CC(=O)N/N=C/c2ccc(-c3ccc([N+](=O)[O-])cc3)o2)c2ccccc2)cc1	22	100*	19	49	1	6	11	-5
O=C(COC(=O)C1CC(=O)N(Cc2ccco2)C1)c1ccc(OC(=O)c2ccco2)cc1 (stereo not drawn)	29	76*	18	81*	25	10	5	3
COC(=O)CNC(=O)CCc1nnc(C2(c3ccc(Cl)cc3)CCC2)o1	-2	58*	-1	1	10	-1	2	-1
C[n+]1cccc2cccc([O-])c21	26	78*	52*	-14	40*	7	2	-3
CCc1nnc2n1N=C(c1ccc(-c3cc(Cl)ccc3Cl)o1)CS2	-8	66*	6	5	-5	4	4	0
Clc1cccc(Cc2c(-c3ccco3)nc3ccc(Cl)cn23)c1	·	45	1	·	6	5	·	·
Cc1ccc(C(=O)N2CCCC(Nc3ccc(C(C)C)cc3)C2)cn1 (stereo not drawn)	1	-2	1	-5	-4	0	·	·
CSc1nc(SCC(=O)NC(c2ccccc2)c2ccccc2)c2c3c(sc2n1)CN(C)CC3	4	63*	4	0	-12	10	2	-4
Cc1cccc(CC(=O)NCCN2CCCCC2)c1	-3	57*	1	33	1	1	-1	2
CN(CC(=O)Nc1ccccc1Cl)C(=O)COC(=O)c1ccc([N+](=O)[O-])s1	2	65*	-1	5	16	2	-2	-6
CC(C)(C)c1ccc(C(=O)NCC(=O)OCc2ccc([N+](=O)[O-])cc2)cc1	6	4	1	-10	-6	0	·	·
COc1cc(CCNC(=O)c2cnn3ccccc23)cc(OC)c1OC	-5	80*	0	-13	0	1	1	0
O=C(Cn1cc(COc2ccc(Br)cc2[N+](=O)[O-])nn1)c1ccc(O)cc1	31	51*	1	-2	-11	0	8	-3
CC1CCCCC12NC(=O)N(CC(=O)OCC(=O)c1ccc(OC(F)F)cc1OC(F)F)C2=O (stereo not drawn)	-3	-4	-2	-9	-4	0	·	·
CC(Sc1nc2ccc(C(=O)c3ccccc3)cc2[nH]1)C(=O)O (stereo not drawn)	-5	81*	-1	-2	7	-4	-1	1
CCCSC1=N/C(=C\C=C\c2ccco2)C(=O)S1	4	106*	56*	69*	32	17	9	3
COc1ccc(C(=O)CSc2nnc(-c3ccco3)c(-c3ccco3)n2)cc1	6	76*	33	87*	16	5	4	4
SMILES	HKDC1 inhibitor	DNMT1 block	LMPTP inh	Scp-1 inhibitor	SUMO1 PPI mod	STEP inh	DNMT1 inh conf	Beacon interf	others
CCOc1cccc(=O)c2c(C)n(Cc3ccccc3)c(C)c12	-7	-3	-2	-7	-1	0	·	·
C#CCSc1nnc(CNS(=O)(=O)c2ccc(Br)cc2)n1C	0	0	0	-2	-1	3	·	·
CNC(=O)COc1coc(CN2CCN(c3ccccc3F)CC2)cc1=O	-10	-1	0	-2	-1	-3	·	·
NCCCC[C@@H]1NC(=O)c2cc([N+](=O)[O-])cc(F)c2NCCCC[C@@H](C(N)=O)NC(=O)CNC1=O	-3	104*	-9	-6	-99	-1	8	8
CC(=O)N=c1c(C#N)cc2c(=O)n3cccc(C)c3nc2n1CCCOC(C)C	-5	41	25	-4	7	0	·	·
Cc1ccsc1C(=O)C1CCCN(Cc2cccn2-c2ccc(Cl)cn2)C1 (stereo not drawn)	-14	113*	1	26	-1	3	1	-2
O=C(COC(=O)c1ccc(Cl)cc1O)NCCN1C(=O)CSC1=O	-2	4	1	-2	1	-2	·	·
C=CCn1c(SCc2nc3sc(C(=O)O)c(C)c3c(=O)[nH]2)nnc1-c1ccccc1	-7	7	0	26	6	-1	·	·
Cn1c(N)c(C(=O)COC(=O)/C=C/c2cccc(Cl)c2)c(=O)n(C)c1=O	-4	66*	12	-8	-10	0	3	4
O=C(Nc1ccc2oc(=O)ccc2c1)c1ccc(-c2cccc(Cl)c2)o1	-1	91*	21	-2	4	2	-2	-8
O=C(Nc1ccc(Cc2ccc(NC(=O)Nc3cccnc3)cc2)cc1)Nc1cccnc1	·	51*	16	·	15	1	-1	0
Cc1cc2nc3c(=O)n(CCc4ccccc4)c(=O)[nH]c3nc2cc1N	27	63*	-2	8	-36	-60	65*	90*

Source: PubChem BioAssay (Sanford-Burnham Center for Chemical Genomics)
